Assay results from ChEMBL document CHEMBL1143425, “Paradoxical growth effect of caspofungin observed on biofilms and planktonic cells of five different Candida species” (2007).
Calls of active or inactive are those of the source.

What was measured:
Candida orthopsilosis [1] = assay: Antimicrobial activity against Candida orthopsilosis BR-A33 grown as biofilm after 48 hrs by XTT reduction assay; format: functional; details: Lodderomyces orthopsilosis
Method in brief: (§1)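 Isolates were grown on Sabouraud agar (30°C, 24 h), then overnight in RPMI 1640 with MOPS, pH 7.0, at 35°C with shaking. Cells were washed and set to ~1 × 10^7 cells/ml, attached 1.5 h at 37°C, and grown 24 h. Biofilms were then exposed to caspofungin in 10 twofold dilutions (2–1,024 μg/ml) for 48 h at 35°C with shaking. Read-out was XTT-menadione, 1 h, 35°C, dark, A490, cell-free blank subtracted. MIC was the 50% drop in activity versus drug-free control. Tested in duplicate.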

Candida parapsilosis [2] = assay: Antimicrobial activity against Candida parapsilosis 22019 grown as planktonic cell after 48 hrs by XTT reduction assay; format: functional; details: Lodderomyces parapsilosis, 22019, 48 h
Method in brief: (§2)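 Planktonic broth microdilution followed CLSI M27-A2, with caspofungin dissolved in water. After 48 h, XTT-menadione was added to the wells and plates were kept 1 h at 35°C in the dark. Plates were then centrifuged and supernatant A490 was read. MIC was the lowest concentration giving a 50% decrease in metabolic activity versus drug-free control. Paradoxical growth was defined as ≥20% of control activity above the MIC.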

Candida parapsilosis [3] = assay: Antimicrobial activity against Candida parapsilosis BR-A26 grown as biofilm after 48 hrs by XTT reduction assay; format: functional; details: Lodderomyces parapsilosis
Method in brief: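 Clinical isolates were grown overnight (18 h, 35°C, 120 rpm) in RPMI 1640 with MOPS, pH 7.0, then washed and set to ~1 × 10^7 cells/ml. Cells attached for 1.5 h at 37°C, 75 rpm, then biofilms grew 24 h. Caspofungin was given as doubling dilutions of 2–1,024 μg/ml for 48 h at 35°C, 75 rpm. Read-out was XTT-menadione in PBS, 1 h at 35°C in the dark, A490, cell-free blank subtracted. MIC was a 50% drop in activity versus drug-free; PG was >50% of control above MIC. Run in duplicate.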

Candida tropicalis [4] = assay: Antimicrobial activity against Candida tropicalis BR-A9 grown as biofilm after 48 hrs by XTT reduction assay; format: functional; method in brief: as §1
Candida albicans [5] = assay: Antimicrobial activity against Candida albicans BR-A4 grown as planktonic cell after 48 hrs by XTT reduction assay; format: functional; method in brief: as §2
Candida parapsilosis [6] = assay: Antimicrobial activity against Candida parapsilosis BR-A31 grown as planktonic cell assessed as paradoxical growth after 48 hrs by XTT reduction assay; format: functional, organism-based
Method in brief: (§3)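 Planktonic broth microdilution followed CLSI M27-A2, with caspofungin dissolved in water. After 48 h, XTT-menadione was added to each well and plates were incubated 1 h at 35°C in the dark. Cells were pelleted by centrifugation and the supernatant was read at 490 nm. MIC was the lowest concentration giving a 50% drop in metabolic activity versus the drug-free control. PG was ≥20% of drug-free activity above the MIC.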

Candida tropicalis [7] = assay: Antimicrobial activity against Candida tropicalis BR-A9 grown as planktonic cell after 48 hrs by XTT reduction assay; format: functional; method in brief: as §2
Candida albicans [8] = assay: Antimicrobial activity against Candida albicans BR-A7 grown as biofilm after 48 hrs by XTT reduction assay; format: functional; method in brief: as §1
Candida orthopsilosis [9] = assay: Antimicrobial activity against Candida orthopsilosis BR-A37 grown as biofilm assessed as concentration producing paradoxical growth after 48 hrs by XTT reduction assay; format: functional
Method in brief: (§4)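 Sabouraud-grown cells were shaken overnight (18 h, 120 rpm, 35°C) in RPMI 1640 with MOPS at pH 7.0, then washed and set at ~1 × 10^7 cells/ml. Attachment lasted 1.5 h at 37°C, and growth ran 24 h before challenge. Caspofungin was added in RPMI at 2–1,024 μg/ml (10 doublings) for 48 h at 35°C with shaking. XTT-menadione was read at 490 nm after 1 h at 35°C in the dark, with blank wells subtracted. MIC was taken as 50% reduction versus drug-free wells, and PG as >50% of control above MIC. Assays were run in duplicate.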

Candida tropicalis [10] = assay: Antimicrobial activity against Candida tropicalis BR-A20 grown as biofilm after 48 hrs by XTT reduction assay; format: functional; method in brief: as §1
Candida orthopsilosis [11] = assay: Antimicrobial activity against Candida orthopsilosis BR-A39 grown as biofilm assessed as concentration producing paradoxical growth after 48 hrs by XTT reduction assay; format: functional; method in brief: as §4
Candida tropicalis [12] = assay: Antimicrobial activity against Candida tropicalis BR-A8 grown as biofilm after 48 hrs by XTT reduction assay; format: functional; method in brief: as §1
Candida orthopsilosis [13] = assay: Antimicrobial activity against Candida orthopsilosis BR-A36 grown as planktonic cell after 48 hrs by XTT reduction assay; format: functional; details: Lodderomyces orthopsilosis
Method in brief: (§5)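 Planktonic cells were tested by CLSI M27-A2 broth microdilution with caspofungin in water, incubated 48 h. XTT-menadione was added to each well, plates were held 1 h at 35°C in the dark and centrifuged, and supernatant absorbance was read at 490 nm. MIC was defined as 50% decrease in metabolic activity versus drug-free control. PG was defined as ≥20% of control activity at concentrations above MIC.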

Candida orthopsilosis [14] = assay: Antimicrobial activity against Candida orthopsilosis BR-A38 grown as biofilm assessed as paradoxical growth after 48 hrs by XTT reduction assay; format: functional, organism-based; method in brief: as §4
Candida orthopsilosis [15] = assay: Antimicrobial activity against Candida orthopsilosis BR-A33 grown as planktonic cell after 48 hrs by XTT reduction assay; format: functional; details: Lodderomyces orthopsilosis; method in brief: as §5
Candida metapsilosis [16] = assay: Antimicrobial activity against Candida metapsilosis BR-A42 grown as biofilm after 48 hrs by XTT reduction assay; format: functional; details: Lodderomyces metapsilosis; method in brief: as §4
Candida tropicalis [17] = assay: Antimicrobial activity against Candida tropicalis BR-A14 grown as planktonic cell after 48 hrs by XTT reduction assay; format: functional; method in brief: as §3
Candida parapsilosis [18] = assay: Antimicrobial activity against Candida parapsilosis BR-A29 grown as planktonic cell assessed as concentration producing paradoxical growth after 48 hrs by XTT reduction assay; format: functional; method in brief: as §3
Candida albicans [19] = assay: Antimicrobial activity against Candida albicans BR-A4 grown as biofilm after 48 hrs by XTT reduction assay; format: functional; method in brief: as §1
Candida orthopsilosis [20] = assay: Antimicrobial activity against Candida orthopsilosis BR-A32 grown as planktonic cell after 48 hrs by XTT reduction assay; format: functional; details: Lodderomyces orthopsilosis; method in brief: as §2
Candida parapsilosis [21] = assay: Effect on morphology in Candida parapsilosis grown as planktonic cells assessed as inhibition of hyphae and pseudohyphae at 16 ug/ml after 48 hrs; format: functional, organism-based
Method in brief: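 Cells were taken from caspofungin-containing and drug-free wells of the planktonic broth microdilution test after 48 h. They were examined by light microscopy at ×400.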

Candida orthopsilosis [22] = assay: Antimicrobial activity against Candida orthopsilosis BR-A32 grown as biofilm after 48 hrs by XTT reduction assay; format: functional; details: Lodderomyces orthopsilosis; method in brief: as §1
Candida orthopsilosis [23] = assay: Antimicrobial activity against Candida orthopsilosis BR-A33 grown as biofilm assessed as concentration producing paradoxical growth after 48 hrs by XTT reduction assay; format: functional; method in brief: as §4
Candida metapsilosis [24] = assay: Antimicrobial activity against Candida metapsilosis BR-A42 grown as planktonic cell after 48 hrs by XTT reduction assay; format: functional; details: Lodderomyces metapsilosis; method in brief: as §5
Candida orthopsilosis [25] = assay: Antimicrobial activity against Candida orthopsilosis BR-A34 grown as biofilm assessed as concentration producing paradoxical growth after 48 hrs by XTT reduction assay; format: functional; method in brief: as §4
Candida orthopsilosis [26] = assay: Antimicrobial activity against Candida orthopsilosis BR-A39 grown as planktonic cell after 48 hrs by XTT reduction assay; format: functional; details: Lodderomyces orthopsilosis; method in brief: as §2
Candida orthopsilosis [27] = assay: Antimicrobial activity against Candida orthopsilosis BR-A36 grown as biofilm assessed as concentration producing paradoxical growth after 48 hrs by XTT reduction assay; format: functional; method in brief: as §4
Candida metapsilosis [28] = assay: Antimicrobial activity against Candida metapsilosis BR-A41 grown as planktonic cell after 48 hrs by XTT reduction assay; format: functional; details: Lodderomyces metapsilosis; method in brief: as §5
Candida metapsilosis [29] = assay: Antimicrobial activity against Candida metapsilosis BR-A41 grown as biofilm after 48 hrs by XTT reduction assay; format: functional; details: Lodderomyces metapsilosis; method in brief: as §4

CC[C@H](C)C[C@H](C)CCCCCCCCC(=O)N[C@H]1C[C@@H](O)[C@@H](NCCN)NC(=O)[C@@H]2[C@@H](O)CCN2C(=O)[C@H]([C@H](O)CCN)NC(=O)[C@H]([C@H](O)[C@@H](O)c2ccc(O)cc2)NC(=O)[C@@H]2C[C@@H](O)CN2C(=O)[C@H]([C@@H](C)O)NC1=O [CASPOFUNGIN]
32 µg/mL: Activity (Candida orthopsilosis [9]) | Activity (Candida orthopsilosis [11]) | Activity (Candida parapsilosis [18]) | Activity (Candida orthopsilosis [23]) | Activity (Candida orthopsilosis [25])
2 µg/mL: MIC (Candida orthopsilosis [1]) | MIC (Candida parapsilosis [2]) | MIC (Candida tropicalis [4]) | MIC (Candida albicans [8]) | MIC (Candida tropicalis [10]) | MIC (Candida tropicalis [12]) | MIC (Candida metapsilosis [16]) | MIC (Candida albicans [19]) | MIC (Candida orthopsilosis [20]) | MIC (Candida orthopsilosis [22]) | MIC (Candida orthopsilosis [26]) | MIC (Candida metapsilosis [28]) | MIC (Candida metapsilosis [29])
inactive: Activity (Candida parapsilosis [6])
256 µg/mL: MIC (Candida parapsilosis [3])
1 µg/mL: MIC (Candida tropicalis [7]) | MIC (Candida orthopsilosis [13]) | MIC (Candida orthopsilosis [15]) | MIC (Candida metapsilosis [24])
active: Activity (Candida orthopsilosis [14]) | Activity (Candida parapsilosis [21])
0.5 µg/mL: MIC (Candida albicans [5]) | MIC (Candida tropicalis [17])
16 µg/mL: Activity (Candida orthopsilosis [27])
